Laboratory results reported in ChEMBL document CHEMBL1157789, “Design, synthesis and SAR of phenylamino-substituted 5,11-dihydro-dibenzo[a,d]cyclohepten-10-ones and 11H-dibenzo[b,f]oxepin-10-ones as p38 MAP kinase inhibitors” (Bioorg Med Chem Lett, 2010).
pIC50: −log10 of the molar value. The source made the active and inactive calls. The rule behind the calls is not given here.

Tests used:
[1] = target: Proto-oncogene tyrosine-protein kinase Src (Homo sapiens) (UniProt P12931); assay: Inhibition of SRC at 10 uM
[2] = target: Insulin receptor (Homo sapiens) (UniProt P06213); assay: Inhibition of INSR at 10 uM
[3] = target: Aurora kinase B (Homo sapiens) (UniProt Q96GD4); assay: Inhibition of Aurora B at 10 uM
[4] = target: Focal adhesion kinase 1 (Homo sapiens) (UniProt Q05397); assay: Inhibition of FAK at 10 uM
[5] = target: Tyrosine-protein kinase receptor UFO (Homo sapiens) (UniProt P30530); assay: Inhibition of AXL at 10 uM
[6] = target: RAC-alpha serine/threonine-protein kinase (Homo sapiens) (UniProt P31749); assay: Inhibition of AKT1 at 10 uM
[7] = target: Casein kinase II subunit alpha (Homo sapiens) (UniProt P68400); assay: Inhibition of CK2alpha1 at 10 uM
[8] = target: T1, Serine/threonine-protein kinase PLK4 (Homo sapiens) (UniProt O00444); assay: Inhibition of SAK at 10 uM
T1 sequence (whole entry): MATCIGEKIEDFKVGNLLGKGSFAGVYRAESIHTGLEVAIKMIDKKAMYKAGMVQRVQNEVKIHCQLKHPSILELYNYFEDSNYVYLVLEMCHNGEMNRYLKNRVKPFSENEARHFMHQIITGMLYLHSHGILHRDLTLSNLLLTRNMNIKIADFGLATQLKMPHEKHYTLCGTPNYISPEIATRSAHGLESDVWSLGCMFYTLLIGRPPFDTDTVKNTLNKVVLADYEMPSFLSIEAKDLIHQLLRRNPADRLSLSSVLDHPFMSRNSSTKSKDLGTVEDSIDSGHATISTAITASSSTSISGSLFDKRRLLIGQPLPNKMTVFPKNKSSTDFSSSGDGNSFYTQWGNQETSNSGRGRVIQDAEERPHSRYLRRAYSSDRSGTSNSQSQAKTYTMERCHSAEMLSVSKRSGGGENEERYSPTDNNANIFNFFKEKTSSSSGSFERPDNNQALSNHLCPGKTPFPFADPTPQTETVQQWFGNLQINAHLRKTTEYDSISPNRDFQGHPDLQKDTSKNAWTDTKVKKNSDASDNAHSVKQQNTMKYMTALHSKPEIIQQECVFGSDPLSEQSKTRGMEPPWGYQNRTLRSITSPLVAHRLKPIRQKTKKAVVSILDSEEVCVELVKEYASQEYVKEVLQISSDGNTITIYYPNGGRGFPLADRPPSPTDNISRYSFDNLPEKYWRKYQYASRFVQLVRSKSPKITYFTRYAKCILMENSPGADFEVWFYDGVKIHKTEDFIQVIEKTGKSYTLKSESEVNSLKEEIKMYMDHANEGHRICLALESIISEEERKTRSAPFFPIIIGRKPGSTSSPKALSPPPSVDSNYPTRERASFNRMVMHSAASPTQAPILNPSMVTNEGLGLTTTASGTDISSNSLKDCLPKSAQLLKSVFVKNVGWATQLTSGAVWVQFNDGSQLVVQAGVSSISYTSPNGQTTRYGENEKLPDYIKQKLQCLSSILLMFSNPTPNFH

[9] = target: Insulin-like growth factor 1 receptor (Homo sapiens) (UniProt P08069); assay: Inhibition of IGF1R at 10 uM
[10] = target: Vascular endothelial growth factor receptor 2 (Homo sapiens) (UniProt P35968); assay: Inhibition of VGFR2 at 10 uM
[11] = target: Serine/threonine-protein kinase PLK1 (Homo sapiens) (UniProt P53350); assay: Inhibition of PLK1 at 10 uM
[12] = target: Serine/threonine-protein kinase N1 (Homo sapiens) (UniProt Q16512); assay: Inhibition of PRK1 at 10 uM
[13] = target: Hepatocyte growth factor receptor (Homo sapiens) (UniProt P08581); assay: Inhibition of MET at 10 uM
[14] = target: T2, NUAK family SNF1-like kinase 1 (Homo sapiens) (UniProt O60285); assay: Inhibition of ARK5 at 10 uM
T2 sequence (whole entry): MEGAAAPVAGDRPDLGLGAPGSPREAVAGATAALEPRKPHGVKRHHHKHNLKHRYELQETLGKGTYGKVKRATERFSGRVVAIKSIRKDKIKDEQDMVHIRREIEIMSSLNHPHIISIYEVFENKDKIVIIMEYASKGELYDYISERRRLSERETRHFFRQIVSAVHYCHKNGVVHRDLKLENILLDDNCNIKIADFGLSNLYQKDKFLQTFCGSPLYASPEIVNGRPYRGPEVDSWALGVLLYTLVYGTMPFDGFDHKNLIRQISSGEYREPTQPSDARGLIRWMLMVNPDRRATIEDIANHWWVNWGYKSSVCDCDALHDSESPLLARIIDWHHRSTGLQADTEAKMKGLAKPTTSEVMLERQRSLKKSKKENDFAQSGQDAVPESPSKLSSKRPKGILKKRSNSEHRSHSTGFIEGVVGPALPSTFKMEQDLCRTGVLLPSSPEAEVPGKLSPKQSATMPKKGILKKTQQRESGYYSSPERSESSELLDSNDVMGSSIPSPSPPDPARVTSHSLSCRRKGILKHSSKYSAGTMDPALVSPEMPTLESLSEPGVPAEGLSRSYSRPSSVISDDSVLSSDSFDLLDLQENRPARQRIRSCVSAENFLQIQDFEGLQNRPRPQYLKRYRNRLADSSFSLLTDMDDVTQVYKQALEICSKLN

[15] = system: Serine/threonine-protein kinase B-raf (Homo sapiens), P15056 [V600E]; assay: Inhibition of B-Raf V600E mutant at 10 uM
[16] = Inhibition of p38 assessed as rate of ATF-2 phosphorylation by immunosorbent non-radioactive enzyme assay
Procedure, shortened: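 p38α MAP kinase ELISA-type (immunosorbent, non-radioactive) assay. Enzyme was incubated with ATP at 100 µM, ATF-2 as substrate, and test compound at 10^-5 to 10^-8 M. Activity was read as the rate of ATF-2 phosphorylation. SB203580 served as the reference inhibitor.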

[17] = target: BDNF/NT-3 growth factors receptor (Homo sapiens) (UniProt Q16620); assay: Inhibition of TRKB at 10 uM

Chain of Vascular endothelial growth factor receptor 2 (Homo sapiens) (P35968 whole entry): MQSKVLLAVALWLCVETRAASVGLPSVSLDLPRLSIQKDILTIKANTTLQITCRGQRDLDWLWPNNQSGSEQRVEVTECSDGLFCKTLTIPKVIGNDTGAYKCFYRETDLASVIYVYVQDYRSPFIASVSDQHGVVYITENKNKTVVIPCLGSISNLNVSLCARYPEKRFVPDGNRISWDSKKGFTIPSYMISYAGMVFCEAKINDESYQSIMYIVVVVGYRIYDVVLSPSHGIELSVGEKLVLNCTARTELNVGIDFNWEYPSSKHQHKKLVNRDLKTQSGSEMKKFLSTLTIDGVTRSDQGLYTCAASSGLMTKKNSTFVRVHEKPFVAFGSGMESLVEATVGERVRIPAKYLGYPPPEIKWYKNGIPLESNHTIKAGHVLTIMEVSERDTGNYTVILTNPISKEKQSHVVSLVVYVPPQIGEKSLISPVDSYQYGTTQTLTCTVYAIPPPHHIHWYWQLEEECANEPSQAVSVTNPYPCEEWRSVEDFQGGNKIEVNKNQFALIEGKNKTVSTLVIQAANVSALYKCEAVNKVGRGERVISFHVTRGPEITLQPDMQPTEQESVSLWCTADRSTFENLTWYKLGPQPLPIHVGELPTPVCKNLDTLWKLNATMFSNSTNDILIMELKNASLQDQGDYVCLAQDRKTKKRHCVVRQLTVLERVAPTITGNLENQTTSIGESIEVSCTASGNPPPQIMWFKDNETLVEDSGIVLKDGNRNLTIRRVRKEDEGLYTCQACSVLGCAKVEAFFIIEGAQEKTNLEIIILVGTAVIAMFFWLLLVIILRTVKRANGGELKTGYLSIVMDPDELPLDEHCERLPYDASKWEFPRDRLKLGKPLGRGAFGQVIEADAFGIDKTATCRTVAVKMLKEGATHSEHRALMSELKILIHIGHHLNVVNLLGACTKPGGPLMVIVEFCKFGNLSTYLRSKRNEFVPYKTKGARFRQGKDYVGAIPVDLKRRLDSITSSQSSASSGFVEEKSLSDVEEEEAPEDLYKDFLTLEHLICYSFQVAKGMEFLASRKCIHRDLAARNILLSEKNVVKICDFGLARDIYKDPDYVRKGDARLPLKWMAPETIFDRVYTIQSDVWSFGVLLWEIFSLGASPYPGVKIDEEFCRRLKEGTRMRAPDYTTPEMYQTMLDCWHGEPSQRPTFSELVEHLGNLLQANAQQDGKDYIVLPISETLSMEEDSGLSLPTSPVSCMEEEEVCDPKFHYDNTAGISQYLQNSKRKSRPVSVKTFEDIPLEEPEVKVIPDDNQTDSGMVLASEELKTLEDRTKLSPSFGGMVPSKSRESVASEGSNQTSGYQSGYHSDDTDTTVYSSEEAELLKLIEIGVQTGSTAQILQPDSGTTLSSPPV
Chain of Proto-oncogene tyrosine-protein kinase Src (Homo sapiens) (P12931 2-536 limits assumed): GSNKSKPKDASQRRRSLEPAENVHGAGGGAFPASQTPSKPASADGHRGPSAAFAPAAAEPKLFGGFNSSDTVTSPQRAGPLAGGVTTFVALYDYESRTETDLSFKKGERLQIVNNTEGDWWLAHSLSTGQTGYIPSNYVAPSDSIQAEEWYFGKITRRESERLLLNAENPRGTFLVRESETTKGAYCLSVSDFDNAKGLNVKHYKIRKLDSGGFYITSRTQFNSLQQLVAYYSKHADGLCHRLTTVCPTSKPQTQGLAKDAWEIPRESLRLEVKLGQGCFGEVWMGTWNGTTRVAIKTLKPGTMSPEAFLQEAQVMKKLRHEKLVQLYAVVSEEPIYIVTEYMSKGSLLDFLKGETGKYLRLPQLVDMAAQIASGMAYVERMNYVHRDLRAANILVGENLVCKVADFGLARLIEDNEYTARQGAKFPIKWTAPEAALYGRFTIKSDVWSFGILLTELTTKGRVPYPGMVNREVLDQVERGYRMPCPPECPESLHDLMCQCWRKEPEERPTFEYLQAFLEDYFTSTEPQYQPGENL
Chain of Insulin receptor (Homo sapiens) (P06213 28-758 limits assumed): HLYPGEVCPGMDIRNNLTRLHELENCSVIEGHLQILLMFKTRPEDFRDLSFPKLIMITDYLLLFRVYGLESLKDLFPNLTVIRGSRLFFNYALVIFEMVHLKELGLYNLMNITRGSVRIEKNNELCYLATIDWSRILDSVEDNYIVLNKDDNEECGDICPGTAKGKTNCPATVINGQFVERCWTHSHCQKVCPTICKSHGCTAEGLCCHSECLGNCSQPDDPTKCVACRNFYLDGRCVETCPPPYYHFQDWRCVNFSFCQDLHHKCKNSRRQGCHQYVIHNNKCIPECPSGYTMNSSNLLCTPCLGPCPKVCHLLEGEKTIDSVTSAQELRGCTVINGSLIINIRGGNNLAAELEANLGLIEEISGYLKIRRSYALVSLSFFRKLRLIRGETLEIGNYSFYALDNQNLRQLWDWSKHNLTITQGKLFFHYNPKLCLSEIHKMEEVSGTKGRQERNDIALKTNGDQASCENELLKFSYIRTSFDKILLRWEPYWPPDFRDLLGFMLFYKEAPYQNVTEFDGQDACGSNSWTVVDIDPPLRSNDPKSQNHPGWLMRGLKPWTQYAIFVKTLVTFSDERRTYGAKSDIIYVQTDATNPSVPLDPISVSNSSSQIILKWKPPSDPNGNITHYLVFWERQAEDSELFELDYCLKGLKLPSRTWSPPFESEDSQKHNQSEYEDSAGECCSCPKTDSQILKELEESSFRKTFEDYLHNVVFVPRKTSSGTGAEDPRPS
Chain of Insulin receptor (Homo sapiens) (P06213 763-1382 limits assumed): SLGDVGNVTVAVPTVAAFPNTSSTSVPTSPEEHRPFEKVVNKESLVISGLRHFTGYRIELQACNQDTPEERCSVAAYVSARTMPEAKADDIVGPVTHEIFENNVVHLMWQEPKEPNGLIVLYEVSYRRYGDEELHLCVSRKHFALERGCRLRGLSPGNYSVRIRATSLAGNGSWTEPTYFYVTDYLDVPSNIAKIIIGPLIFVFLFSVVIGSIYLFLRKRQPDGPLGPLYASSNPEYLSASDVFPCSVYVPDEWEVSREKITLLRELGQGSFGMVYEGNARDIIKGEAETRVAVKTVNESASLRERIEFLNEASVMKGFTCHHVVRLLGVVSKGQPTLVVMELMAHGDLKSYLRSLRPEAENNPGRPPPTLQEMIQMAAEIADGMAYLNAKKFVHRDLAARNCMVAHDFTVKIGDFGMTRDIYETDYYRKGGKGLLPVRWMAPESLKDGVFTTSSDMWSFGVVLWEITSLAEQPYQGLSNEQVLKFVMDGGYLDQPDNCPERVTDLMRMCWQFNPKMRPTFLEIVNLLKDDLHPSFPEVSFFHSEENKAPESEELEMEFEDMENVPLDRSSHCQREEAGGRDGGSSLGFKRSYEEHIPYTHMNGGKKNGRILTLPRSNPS
Chain of Aurora kinase B (Homo sapiens) (Q96GD4 whole entry): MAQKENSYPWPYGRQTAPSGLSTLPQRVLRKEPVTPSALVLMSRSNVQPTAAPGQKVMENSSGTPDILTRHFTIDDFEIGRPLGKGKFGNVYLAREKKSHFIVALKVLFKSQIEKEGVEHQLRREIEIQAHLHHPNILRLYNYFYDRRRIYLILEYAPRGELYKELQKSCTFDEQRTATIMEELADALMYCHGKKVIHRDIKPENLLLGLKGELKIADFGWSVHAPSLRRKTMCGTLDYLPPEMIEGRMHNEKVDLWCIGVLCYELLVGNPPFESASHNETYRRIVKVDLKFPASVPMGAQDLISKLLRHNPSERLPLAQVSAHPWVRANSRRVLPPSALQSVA
Chain of Insulin-like growth factor 1 receptor (Homo sapiens) (P08069 31-736 limits assumed): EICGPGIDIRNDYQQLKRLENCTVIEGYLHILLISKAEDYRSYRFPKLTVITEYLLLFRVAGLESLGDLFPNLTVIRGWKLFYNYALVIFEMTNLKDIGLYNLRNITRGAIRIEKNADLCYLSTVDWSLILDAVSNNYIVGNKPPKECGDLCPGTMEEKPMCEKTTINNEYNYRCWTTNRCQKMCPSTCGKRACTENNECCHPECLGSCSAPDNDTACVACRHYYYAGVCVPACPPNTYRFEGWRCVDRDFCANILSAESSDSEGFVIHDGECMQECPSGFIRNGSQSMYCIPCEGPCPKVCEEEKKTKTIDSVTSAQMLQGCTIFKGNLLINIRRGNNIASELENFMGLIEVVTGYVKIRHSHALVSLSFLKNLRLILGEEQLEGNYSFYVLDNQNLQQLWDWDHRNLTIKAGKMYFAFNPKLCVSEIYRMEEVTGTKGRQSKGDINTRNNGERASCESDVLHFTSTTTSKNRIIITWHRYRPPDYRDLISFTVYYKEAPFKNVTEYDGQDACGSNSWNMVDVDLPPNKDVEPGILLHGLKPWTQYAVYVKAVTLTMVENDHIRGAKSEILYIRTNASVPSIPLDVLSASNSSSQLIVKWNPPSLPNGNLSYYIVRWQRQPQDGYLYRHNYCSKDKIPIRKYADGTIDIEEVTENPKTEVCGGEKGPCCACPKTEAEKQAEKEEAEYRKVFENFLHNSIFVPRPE
Chain of Insulin-like growth factor 1 receptor (Homo sapiens) (P08069 741-1367 limits assumed): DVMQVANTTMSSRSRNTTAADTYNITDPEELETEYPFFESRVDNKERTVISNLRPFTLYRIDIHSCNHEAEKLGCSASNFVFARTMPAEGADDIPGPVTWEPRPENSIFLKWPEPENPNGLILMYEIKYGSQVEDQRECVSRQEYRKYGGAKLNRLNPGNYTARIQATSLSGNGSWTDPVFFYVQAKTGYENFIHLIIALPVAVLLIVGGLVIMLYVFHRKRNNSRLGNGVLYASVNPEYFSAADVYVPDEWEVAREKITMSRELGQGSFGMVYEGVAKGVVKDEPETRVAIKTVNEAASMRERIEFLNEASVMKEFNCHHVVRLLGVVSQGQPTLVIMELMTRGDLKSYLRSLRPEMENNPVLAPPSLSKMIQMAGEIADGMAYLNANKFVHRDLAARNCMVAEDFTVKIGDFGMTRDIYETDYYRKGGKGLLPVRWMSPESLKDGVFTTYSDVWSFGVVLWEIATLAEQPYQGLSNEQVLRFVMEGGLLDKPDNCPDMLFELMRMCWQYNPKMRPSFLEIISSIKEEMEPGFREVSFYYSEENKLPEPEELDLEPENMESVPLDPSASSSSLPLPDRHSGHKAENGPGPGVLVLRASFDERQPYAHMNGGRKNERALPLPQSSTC

Row | inhibition [1] | inhibition [2] | inhibition [3] | inhibition [4] | inhibition [5] | inhibition [6] | inhibition [7] | inhibition [8] | inhibition [9] | inhibition [10] | inhibition [11] | inhibition [12] | inhibition [13] | inhibition [14] | inhibition [15] | pIC50 [16] | inhibition [17] | SMILES
1 | inactive | inactive | inactive | inactive | inactive | inactive | inactive | inactive | inactive | inactive | inactive | inactive | inactive | inactive | inactive | 5.40 | inactive | Nc1ccccc1Nc1ccc2c(c1)C(=O)Cc1ccccc1C2
2 | inactive | inactive | inactive | inactive | inactive | inactive | inactive | inactive | inactive | inactive | inactive | inactive | inactive | inactive | inactive | 5.53 | inactive | Nc1cc(F)ccc1Nc1ccc2c(c1)Oc1ccccc1NC2=O
3 | inactive | inactive | inactive | inactive | inactive | inactive | inactive | inactive | inactive | inactive | inactive | inactive | inactive | inactive | inactive | 5.42 | inactive | Nc1cc(F)ccc1Nc1ccc2c(c1)Cc1ccccc1C(=O)C2
4 | inactive | inactive | inactive | inactive | inactive | inactive | inactive | inactive | inactive | inactive | inactive | inactive | inactive | inactive | inactive | 5.76 | inactive | O=C1Cc2ccccc2Cc2cc(Nc3ccccc3)ccc21
5 | inactive | inactive | inactive | inactive | inactive | inactive | inactive | inactive | inactive | inactive | inactive | inactive | inactive | inactive | inactive | 5.68 | inactive | Nc1ccccc1Nc1ccc2c(c1)CC(=O)c1ccccc1C2
6 | inactive | inactive | inactive | inactive | inactive | inactive | inactive | inactive | inactive | inactive | inactive | inactive | inactive | inactive | inactive | 5.71 | inactive | Nc1ccccc1Nc1ccc2c(c1)Cc1ccccc1C(=O)C2
7 | inactive | inactive | inactive | inactive | inactive | inactive | inactive | inactive | inactive | inactive | inactive | inactive | inactive | inactive | inactive | 5.57 | inactive | Nc1ccccc1Nc1ccc2c(c1)Oc1ccccc1NC2=O
8 | – | – | – | – | – | – | – | – | – | – | – | – | – | – | – | 5.53 | – | O=C1Cc2ccccc2Oc2cc(Nc3ccccc3)ccc21
9 | inactive | inactive | inactive | inactive | inactive | inactive | inactive | inactive | inactive | inactive | inactive | inactive | inactive | inactive | inactive | 6.00 | inactive | Nc1ccccc1Nc1ccc2c(c1)Cc1ccccc1CC2=O
10 | inactive | inactive | inactive | inactive | inactive | inactive | inactive | inactive | inactive | inactive | inactive | inactive | inactive | inactive | inactive | 5.49 | inactive | O=C1Cc2ccc(Nc3ccccc3)cc2Cc2ccccc21
11 | – | – | – | – | – | – | – | – | – | – | – | – | – | – | – | 7.30 | – | Nc1ccccc1Nc1ccc2c(c1)CCc1ccccc1C2=O
12 | – | – | – | – | – | – | – | – | – | – | – | – | – | – | – | 5.92 | – | Nc1ccccc1Nc1ccc2c(c1)Oc1ccccc1CC2=O
13 | – | – | – | – | – | – | – | – | – | – | – | – | – | – | – | 5.79 | – | Nc1cc(F)ccc1Nc1ccc2c(c1)Oc1ccccc1CC2=O
